Source: ChEMBL document CHEMBL5260822, “Structure-based design and synthesis of 2,4-diaminopyrimidines as EGFR L858R/T790M selective inhibitors for NSCLC” (Eur J Med Chem, 2017)
The source made the active and inactive calls. The rule behind the calls is not given here.

How the values were obtained:
[1] = target: T1, Epidermal growth factor receptor (Homo sapiens, UniProt P00533); test: Inhibition of wild type EGFR (unknown origin) expressed in baculovirus expression system by ELISA
[2] = Toxicity in BALB/c nude mouse xenografted with human NCI-H1975 cells harboring EGFR L858R/T790M mutant assessed as mortality at 15 to 30 mg/kg, po for 18 days; assay type: organism-based; details: in vivo, 432 h, dose 15-30 mg/kg, time 18 day
Outline: (§1)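 Female BALB/cA nu/nu mice were given 1 × 10^6 H1975 cells in 0.1 mL PBS subcutaneously in the right flank. At an average tumour volume of 100 mm3 (about 18 days post-implantation) they were randomised, n = 6 per group. Groups received 15 or 30 mg/kg/day for 18 consecutive days or vehicle. Mice were kept at constant room temperature, 12/12-h light/dark, with standard diet and water ad lib.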

[3] = Half life in Sprague-Dawley rat at 1 mg/kg, iv and measured after 24 hrs by LC-MS/MS analysis; assay type: ADME, organism-based; details: in vivo
[4] = AUC (0 to infinity) in Sprague-Dawley rat at 10 mg/kg, po and measured after 24 hrs by LC-MS/MS analysis; assay type: ADME, organism-based; design: dose 10 mg/kg, time 24 hrs, route po; details: in vivo
Outline: (§2)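 Male Sprague–Dawley rats (190–220 g) dosed by oral gavage at 10 mg/kg in 5% DMSO / 95% HP-β-CD aqueous solution (20%); iv reference arm at 1 mg/kg. Blood sampled at 0.25, 0.5, 1, 2, 4, 6, 8 and 24 h, centrifuged (8000 × g, 6 min), and plasma quantified by LC–MS/MS.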

[5] = Toxicity in BALB/c nude mouse xenografted with human NCI-H1975 cells harboring EGFR L858R/T790M mutant assessed as morphological changes in kidney at 15 to 30 mg/kg, po for 18 days by hematoxylin and eosin staining based microscopic analysis; assay type: organism-based; details: in vivo, 432 h, dose 15-30 mg/kg, time 18 day
Outline: (§3)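 H1975 subcutaneous xenografts were grown in female BALB/cA nu/nu mice (n = 6 per group), dosed at 15 or 30 mg/kg/day for 18 days or with vehicle. At the end the mice were sacrificed. Heart, kidney and liver were harvested, processed and stained with hematoxylin and eosin for routine histological examination.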

[6] = target: MAP kinase-interacting serine/threonine-protein kinase 2 (Homo sapiens) (UniProt Q9HBH9); test: Inhibition of MKNK2 (unknown origin) at 1000 nM by DiscoverX KINOMEscan assay relative to control; values are per cent of control
[7] = target: T1, Epidermal growth factor receptor; test: Inhibition of EGFR phosphorylation in EGF-stimulated human A-431 cells harboring wild type EGFR at 100 nM and measured after 2 hrs by Western blot analysis; assay type: cell-based
Outline: (§4)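 Cells treated with compound for 2 h, then stimulated with EGF for 15 min and lysed. Lysates cleared at 12,000 × g (10 min, 4 °C), protein measured by Bradford assay, and equal amounts run on 8% SDS-PAGE and blotted to nitrocellulose. Probed for p-EGFR (Y1068), EGFR, p-ERK (T202/Y204), ERK, with tubulin or GAPDH as loading controls.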

[8] = target: Epidermal growth factor receptor (Homo sapiens, UniProt P00533, L858R/T790M); test: Inhibition of EGFR L858R/T790M mutant (unknown origin) expressed in baculovirus expression system by ELISA
[9] = tested on: Epidermal growth factor receptor (Homo sapiens), P00533 [L858R,T790M]; details: NCI-H1975, dose 10.0 nM, time 2.0 hrs
[10] = Cmax in Sprague-Dawley rat at 1 mg/kg, iv and measured after 24 hrs by LC-MS/MS analysis; assay type: ADME, organism-based; design: dose 1 mg/kg, time 24 hrs, route iv; details: in vivo
NCI-H1975 [11] = test: Inhibition of Erk signalling in EGF-stimulated human NCI-H1975 cells harboring EGFR L858R/T790M double mutant assessed as decrease in p-ERK level at 0.1 to 100 nM and measured after 2 hrs by Western blot analysis; assay type: cell-based; details: dose 0.1-100 nM; outline: as §4
[12] = Toxicity in BALB/c nude mouse xenografted with human NCI-H1975 cells harboring EGFR L858R/T790M mutant assessed as body weight loss at 15 to 30 mg/kg, po for 18 days; assay type: organism-based; details: in vivo, 432 h, dose 15-30 mg/kg, time 18 day; outline: as §1
[13] = target: Insulin-like growth factor 1 receptor (Homo sapiens) (UniProt P08069); test: Inhibition of IGF1R (unknown origin) at 1000 nM by DiscoverX KINOMEscan assay relative to control; values are per cent of control
[14] = tested on: Epidermal growth factor receptor (Homo sapiens), P00533 [L858R,T790M]; test: Inhibition of EGFR phosphorylation in EGF-stimulated human NCI-H1975 cells harboring EGFR L858R/T790M double mutant at 0.1 to 100 nM and measured after 2 hrs by Western blot analysis; assay type: cell-based; details: dose 0.1-100 nM; outline: as §4
[15] = tested on: Epidermal growth factor receptor (Homo sapiens), P00533 [L858R,T790M]; test: In vivo inhibition of EGFR in BALB/c nude mouse xenografted with human NCI-H1975 cells harboring EGFR L858R/T790M mutant assessed as decrease in phosphorylated-EGFR level at 15 to 30 mg/kg, po for 18 days by western blot analysis; assay type: functional, organism-based; details: dose 15-30 mg/kg, time 18.0 day
[16] = Toxicity in BALB/c nude mouse xenografted with human NCI-H1975 cells harboring EGFR L858R/T790M mutant assessed as morphological changes in heart at 15 to 30 mg/kg, po for 18 days by hematoxylin and eosin staining based microscopic analysis; assay type: organism-based; details: in vivo, 432 h, dose 15-30 mg/kg, time 18 day; outline: as §3
[17] = Oral bioavailability in Sprague-Dawley rat at 10 mg/kg and measured after 24 hrs by LC-MS/MS analysis; assay type: ADME, organism-based; details: in vivo; outline: as §2
[18] = target: Insulin receptor (Homo sapiens) (UniProt P06213); test: Inhibition of INSR (unknown origin) at 1000 nM by DiscoverX KINOMEscan assay relative to control; values are per cent of control
NCI-H1975 [19] = test: Antiproliferative activity against human NCI-H1975 cells harboring EGFR L858R/T790M double mutant assessed as inhibition of cell proliferation incubated for 72 hrs by sulforhodamine B colorimetric assay; assay type: functional, cell-based; details: NCI-H1975, 72 h
NCI-H1975 [20] = test: Inhibition of Akt signalling in EGF-stimulated human NCI-H1975 cells harboring EGFR L858R/T790M double mutant assessed as […] at 0.1 to 100 nM and measured after 2 hrs by Western blot analysis; assay type: cell-based; details: dose 0.1-100 nM
[21] = Volume of distribution at steady state in Sprague-Dawley rat at 1 mg/kg, iv and measured after 24 hrs by LC-MS/MS analysis; assay type: ADME, organism-based; details: in vivo, read-out: Vdss
[22] = target: ALK tyrosine kinase receptor (Homo sapiens) (UniProt Q9UM73); test: Inhibition of ALK (unknown origin) at 1000 nM by DiscoverX KINOMEscan assay relative to control; values are per cent of control
[23] = Half life in Sprague-Dawley rat at 10 mg/kg, po and measured after 24 hrs by LC-MS/MS analysis; assay type: ADME, organism-based; details: in vivo; outline: as §2
[24] = Toxicity in BALB/c nude mouse xenografted with human NCI-H1975 cells harboring EGFR L858R/T790M mutant assessed as morphological changes in liver at 15 to 30 mg/kg, po for 18 days by hematoxylin and eosin staining based microscopic analysis; assay type: organism-based; details: in vivo, 432 h, dose 15-30 mg/kg, time 18 day; outline: as §3

Epidermal growth factor receptor (Homo sapiens), P00533 [L858R,T790M], sequence (P00533 whole entry T790M/L858R, looked up): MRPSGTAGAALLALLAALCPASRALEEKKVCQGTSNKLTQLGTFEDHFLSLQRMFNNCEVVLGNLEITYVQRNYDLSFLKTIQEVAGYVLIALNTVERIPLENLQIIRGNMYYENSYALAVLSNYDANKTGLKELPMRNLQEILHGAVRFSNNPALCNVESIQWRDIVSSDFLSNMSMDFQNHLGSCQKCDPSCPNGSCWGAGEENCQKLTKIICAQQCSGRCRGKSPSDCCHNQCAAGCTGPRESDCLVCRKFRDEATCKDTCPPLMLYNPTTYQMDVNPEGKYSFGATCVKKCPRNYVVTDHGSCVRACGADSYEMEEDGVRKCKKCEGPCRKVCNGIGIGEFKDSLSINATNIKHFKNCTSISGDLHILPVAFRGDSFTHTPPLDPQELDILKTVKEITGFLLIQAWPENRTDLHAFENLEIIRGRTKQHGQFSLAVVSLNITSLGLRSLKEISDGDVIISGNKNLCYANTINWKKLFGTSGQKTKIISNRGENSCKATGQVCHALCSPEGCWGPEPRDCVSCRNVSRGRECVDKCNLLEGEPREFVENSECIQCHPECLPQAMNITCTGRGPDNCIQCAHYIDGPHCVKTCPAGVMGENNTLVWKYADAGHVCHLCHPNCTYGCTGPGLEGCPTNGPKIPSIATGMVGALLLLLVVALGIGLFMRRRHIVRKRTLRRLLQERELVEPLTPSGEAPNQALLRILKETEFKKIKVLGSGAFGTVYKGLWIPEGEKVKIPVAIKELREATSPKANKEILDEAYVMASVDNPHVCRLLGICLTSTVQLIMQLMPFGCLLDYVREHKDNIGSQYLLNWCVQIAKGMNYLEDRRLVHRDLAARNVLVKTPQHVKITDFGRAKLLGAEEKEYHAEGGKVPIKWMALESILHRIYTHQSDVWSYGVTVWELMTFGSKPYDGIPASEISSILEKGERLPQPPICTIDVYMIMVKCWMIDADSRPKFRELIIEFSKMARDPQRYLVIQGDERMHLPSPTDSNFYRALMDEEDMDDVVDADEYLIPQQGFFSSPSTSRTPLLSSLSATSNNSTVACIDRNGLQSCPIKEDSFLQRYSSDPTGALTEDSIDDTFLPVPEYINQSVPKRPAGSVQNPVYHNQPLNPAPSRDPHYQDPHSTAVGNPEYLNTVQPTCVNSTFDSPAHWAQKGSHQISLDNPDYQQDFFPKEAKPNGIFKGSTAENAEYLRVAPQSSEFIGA
T1 sequence (P00533 whole entry): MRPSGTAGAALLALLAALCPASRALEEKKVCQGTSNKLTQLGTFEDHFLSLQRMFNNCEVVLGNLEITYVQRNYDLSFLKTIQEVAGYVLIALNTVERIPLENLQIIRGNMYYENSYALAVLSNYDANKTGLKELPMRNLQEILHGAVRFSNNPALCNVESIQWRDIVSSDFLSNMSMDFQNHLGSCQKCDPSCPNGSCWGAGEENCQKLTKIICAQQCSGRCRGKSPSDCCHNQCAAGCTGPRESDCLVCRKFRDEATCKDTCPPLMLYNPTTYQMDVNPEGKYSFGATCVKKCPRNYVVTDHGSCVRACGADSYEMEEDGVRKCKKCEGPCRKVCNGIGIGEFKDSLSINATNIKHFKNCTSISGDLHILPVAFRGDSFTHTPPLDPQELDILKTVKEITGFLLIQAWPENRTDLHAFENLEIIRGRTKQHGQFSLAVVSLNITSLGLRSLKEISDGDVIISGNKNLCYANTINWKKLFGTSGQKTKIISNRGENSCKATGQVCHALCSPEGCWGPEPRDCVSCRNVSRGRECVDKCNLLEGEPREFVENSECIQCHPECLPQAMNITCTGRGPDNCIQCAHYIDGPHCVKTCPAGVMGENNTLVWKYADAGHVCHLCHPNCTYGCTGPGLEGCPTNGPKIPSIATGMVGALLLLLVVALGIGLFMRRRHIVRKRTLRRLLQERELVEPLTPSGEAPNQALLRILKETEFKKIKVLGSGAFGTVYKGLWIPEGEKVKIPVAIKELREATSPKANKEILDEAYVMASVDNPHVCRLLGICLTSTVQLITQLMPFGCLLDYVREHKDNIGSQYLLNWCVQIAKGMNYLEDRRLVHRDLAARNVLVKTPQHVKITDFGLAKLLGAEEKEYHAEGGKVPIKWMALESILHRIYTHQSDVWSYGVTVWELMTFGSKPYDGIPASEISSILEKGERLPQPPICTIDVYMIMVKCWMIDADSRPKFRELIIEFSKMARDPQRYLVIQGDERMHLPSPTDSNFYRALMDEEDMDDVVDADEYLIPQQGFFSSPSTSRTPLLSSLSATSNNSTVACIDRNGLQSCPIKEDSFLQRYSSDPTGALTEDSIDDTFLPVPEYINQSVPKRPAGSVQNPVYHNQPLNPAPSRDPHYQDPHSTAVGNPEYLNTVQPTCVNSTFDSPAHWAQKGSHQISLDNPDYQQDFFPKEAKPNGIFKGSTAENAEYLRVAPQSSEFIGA
ALK tyrosine kinase receptor (Homo sapiens), sequence (Q9UM73 19-1620 limits assumed): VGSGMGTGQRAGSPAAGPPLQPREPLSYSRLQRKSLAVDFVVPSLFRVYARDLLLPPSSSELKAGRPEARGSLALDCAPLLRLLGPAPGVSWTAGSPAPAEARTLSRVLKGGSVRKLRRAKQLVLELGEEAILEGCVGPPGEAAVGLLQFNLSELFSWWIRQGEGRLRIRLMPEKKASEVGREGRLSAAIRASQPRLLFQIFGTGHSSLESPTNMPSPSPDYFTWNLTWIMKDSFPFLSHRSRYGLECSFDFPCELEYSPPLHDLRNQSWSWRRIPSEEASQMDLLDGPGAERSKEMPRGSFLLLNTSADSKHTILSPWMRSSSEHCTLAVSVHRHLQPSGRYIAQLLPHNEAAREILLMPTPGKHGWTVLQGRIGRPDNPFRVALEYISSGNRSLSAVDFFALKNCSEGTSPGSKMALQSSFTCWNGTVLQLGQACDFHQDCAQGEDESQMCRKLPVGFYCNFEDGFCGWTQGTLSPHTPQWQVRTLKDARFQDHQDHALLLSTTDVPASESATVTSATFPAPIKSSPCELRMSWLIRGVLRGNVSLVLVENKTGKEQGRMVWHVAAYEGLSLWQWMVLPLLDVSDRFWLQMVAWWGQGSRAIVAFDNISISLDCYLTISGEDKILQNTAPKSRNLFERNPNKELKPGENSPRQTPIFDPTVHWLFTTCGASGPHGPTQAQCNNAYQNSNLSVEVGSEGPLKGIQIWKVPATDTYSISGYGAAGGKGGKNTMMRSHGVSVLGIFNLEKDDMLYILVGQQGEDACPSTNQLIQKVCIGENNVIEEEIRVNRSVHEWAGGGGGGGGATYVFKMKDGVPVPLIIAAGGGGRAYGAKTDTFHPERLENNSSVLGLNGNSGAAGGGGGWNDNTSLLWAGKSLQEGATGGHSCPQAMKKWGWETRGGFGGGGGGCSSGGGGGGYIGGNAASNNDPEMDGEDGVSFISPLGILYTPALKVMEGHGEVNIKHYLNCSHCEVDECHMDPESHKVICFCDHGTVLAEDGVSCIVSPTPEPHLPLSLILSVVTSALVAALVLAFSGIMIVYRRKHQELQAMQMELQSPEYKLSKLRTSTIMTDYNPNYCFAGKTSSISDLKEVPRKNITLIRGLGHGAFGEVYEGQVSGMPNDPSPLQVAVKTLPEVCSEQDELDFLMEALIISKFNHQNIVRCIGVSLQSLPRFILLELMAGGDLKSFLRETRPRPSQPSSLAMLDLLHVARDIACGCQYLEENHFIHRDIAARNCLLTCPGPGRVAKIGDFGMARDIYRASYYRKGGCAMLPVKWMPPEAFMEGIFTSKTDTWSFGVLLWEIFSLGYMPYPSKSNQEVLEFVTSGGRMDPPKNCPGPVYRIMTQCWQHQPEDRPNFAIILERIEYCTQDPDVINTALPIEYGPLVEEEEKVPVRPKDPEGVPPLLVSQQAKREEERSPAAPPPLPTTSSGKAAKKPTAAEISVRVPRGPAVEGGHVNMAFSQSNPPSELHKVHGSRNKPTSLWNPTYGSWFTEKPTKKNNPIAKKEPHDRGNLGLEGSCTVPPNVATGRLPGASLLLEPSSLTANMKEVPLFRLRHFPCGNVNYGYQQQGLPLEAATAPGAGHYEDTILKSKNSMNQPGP
MAP kinase-interacting serine/threonine-protein kinase 2 (Homo sapiens), sequence (Q9HBH9 whole entry, looked up): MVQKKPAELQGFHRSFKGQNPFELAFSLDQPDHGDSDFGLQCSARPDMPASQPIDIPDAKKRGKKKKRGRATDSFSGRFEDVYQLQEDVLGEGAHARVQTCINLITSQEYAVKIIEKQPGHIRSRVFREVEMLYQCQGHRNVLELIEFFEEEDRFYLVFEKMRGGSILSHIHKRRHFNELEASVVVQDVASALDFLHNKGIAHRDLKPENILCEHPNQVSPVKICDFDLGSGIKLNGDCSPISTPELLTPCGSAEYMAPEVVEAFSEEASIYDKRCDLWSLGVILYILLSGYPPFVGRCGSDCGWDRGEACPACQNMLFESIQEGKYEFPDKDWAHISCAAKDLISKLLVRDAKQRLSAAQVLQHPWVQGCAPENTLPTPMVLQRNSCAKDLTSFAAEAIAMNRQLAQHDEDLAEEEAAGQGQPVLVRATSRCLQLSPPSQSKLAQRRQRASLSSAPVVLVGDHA

In the case of `C=CC(=O)Nc1cc(Nc2ncc(Br)c(Nc3ccc4ccn(C)c4c3)n2)c(OC)cc1N1CCN(C)CC1`, the IC50 [1] is reported as 280 nM, the Activity [2] is reported as “Non-Toxic” and the half-life [3] is reported as 208 min. For the same molecule, the AUC [4] was 52.3 ng·h/mL, the Activity [5] was “Non-Toxic” and the residual activity [6] was less than 10%. For the same molecule, the inhibition [7] was “inactive”, the IC50 [8] was 4.1 nM and the inhibition [9] was “Active”. For the same molecule, the Cmax [10] was 235 ng/mL, the inhibition (NCI-H1975 [11]) was “Dose-Dependent Effect” and the Activity [12] was “Non-Toxic”. The residual activity [13] was greater than 35%, the inhibition [14] was “Dose-Dependent Effect” and the inhibition [15] was “Active”. The Activity [16] was “Non-Toxic”, the F [17] was 52.3% and the residual activity [18] was less than 10%. The IC50 (NCI-H1975 [19]) was 184 nM, the inhibition (NCI-H1975 [20]) was “Dose-Dependent Effect” and the Vd [21] was 6.56 L/kg. The residual activity [22] was less than 10%, the half-life [23] was 195 min and the Activity [24] was “Non-Toxic”.
